Assay [1] relates to Pasteurella multocida. Kind of assay: In vivo protective dose was evaluated Pasteurella multocida (59A006) in mouse(sc). Type of assay: functional. The note with it: read-out: PD50. A digest of the protocol: (§1)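 Female CF-1 mice (15 g), groups of 10, challenged ip with 0.5 mL bacterial suspension (P. multocida 59A006 or E. coli 51A266 at 3.0 × 10^8 cfu/mL; S. choleraesuis 58B010 at 8.5 × 10^2 cfu/mL). Drug given sc or po at 30 min, 4 h and 24 h after challenge; survival recorded at 96 h; PD50 by probit analysis.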

In assay [2] the test system is Escherichia coli. Kind of assay: Escherichia coli DNA cleavage endpoint value which is the minimum amount required (in micro g/mL) to induce detectable cleavage of supercoiled pBR322 substrate to linear form (gyrase). Type of assay: functional. Conditions: read-out: MIC. A digest of the protocol:
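DNA gyrase A and B subunits were purified from E. coli overproducers. About 2 units of holoenzyme were incubated with pBR322 in Tris-HCl pH 7.5 containing MgCl2, spermidine, DTT, 0.2 mM ATP, BSA and tRNA. Drug was added as 2-fold serial dilutions, and reactions ran for 60 min at 25 °C. Reactions were stopped with SDS and proteinase K, then run on agarose and stained with ethidium. The endpoint was the lowest concentration giving detectable linear DNA.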

The test system of assay [3] is Bordetella bronchiseptica. Kind of assay: In vitro antibacterial activity against aerobically grown Bordetella bronchiseptica (73A009). Type of assay: functional. A digest of the protocol:
(§2)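 Agar dilution MICs. Aerobic strains were tested on brain heart infusion agar and incubated aerobically at 37 °C for 18–20 h.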

The test system of another assay is Trueperella pyogenes. Description: In vitro antibacterial activity against anaerobically grown Actinomyces pyogenes (14D002). The format is functional. The essentials: (§3)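 Agar dilution MICs. Anaerobic strains were tested on tryptose agar with 5% bovine blood and incubated 48 h at 39 °C in an anaerobe chamber under N2/CO2/H2 (80:10:10).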
The subject of assay [4] is Actinobacillus pleuropneumoniae. Description: In vitro antibacterial activity against anaerobically grown Actinobacillus pleuropneumoniae ([…]). The format is functional. The essentials: as §3
The next assay deals with Phocaeicola vulgatus. Kind of assay: In vitro antibacterial activity against anaerobically grown Bacteroides vulgatus (78D029). Type of assay: functional. A digest of the protocol:
as §3

The test system of the next assay is Staphylococcus aureus. Kind of assay: In vitro antibacterial activity against aerobically grown Staphylococcus aureus (54B004). Type of assay: functional. The essentials:
as §2

The test system of assay [5] is Escherichia coli. Description: In vitro antibacterial activity against aerobically grown Escherichia coli (51A538). Type of assay: functional. A digest of the protocol: as §2
Assay [6] can be described thus: In vitro evaluation for antibacterial activity against anaerobically grown Treponema hyodysenteriae (94A007). Type of assay: functional. The note with it: Brachyspira hyodysenteriae.
Assay [7] in a line: In vitro antibacterial activity against Aerobically grown Pasteurella haemolytica (59B018). The format is functional. Conditions: Mannheimia haemolytica. A digest of the protocol:
as §2

Another assay relates to Salmonella enterica. Description: In vitro antibacterial activity against aerobically grown Salmonella choleraesuis (58B015). Type of assay: functional.
Assay [8] relates to Pasteurella multocida. Description: In vitro antibacterial activity against aerobically grown Pasteurella multocida (59A006). Type of assay: functional. A digest of the protocol:
as §2

The test system of a further assay is Clostridium perfringens. Kind of assay: microbe, parasite or virus in culture. The format is functional.
In assay [9] the test system is Pasteurella multocida. Description: In vivo protective dose was evaluated against Pasteurella multocida (59A006) in mouse(sc). Type of assay: functional. Conditions: read-out: PD50. A digest of the protocol:
as §1

In assay [10] the test system is Escherichia coli. Kind of assay: In vivo protective dose was evaluated against Escherichia coli (51A266) in mouse(sc). The format is functional. The note with it: read-out: PD50. The essentials: as §1
The subject of assay [11] is Actinobacillus pleuropneumoniae. Kind of assay: Compound was evaluated for minimum effective dose against Actinobacillus pleuropneumonia, intramuscular dose administration. The note with it: im, read-out: MED.
A further assay deals with Mannheimia haemolytica. Description: Compound was evaluated for minimum effective dose against Pasteurella haemolytica, intramuscular dose administration. Conditions: im, read-out: MED. Type of assay: functional. A digest of the protocol: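 Calves acid-treated intratracheally with 0.6 mL 8% acetic acid at 24 h and 4 h before endotracheal challenge with 50 mL P. haemolytica B280PA (~5 × 10^8 cfu/mL). im dosing of 2.5% or 5% solution in sterile water, day 0 and day 1 (SID × 2). Clinical signs and temperature recorded days 0–5; lungs scored and cultured. MED = lowest dose giving significant (65%) reduction of lung pathology.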

Assay [12] concerns Pasteurella multocida. Description: In vivo protective dose was evaluated against Pasteurella multocida (59A006) in mouse(po). The format is functional. Conditions: read-out: PD50. The essentials:
as §1

In assay [13] the test system is Escherichia coli. Description: In vivo protective dose was evaluated against Escherichia coli (51A266) in mouse(po). The format is functional. Conditions: read-out: PD50. A digest of the protocol: as §1

≈ marks a conversion by molar mass, not a printed value.

For the compound `CCn1cc(C(=O)O)c(=O)c2cc(F)c(N3CC[C@H]4CCC(C3)N4C)cc21`, the ED50 in the assay with Pasteurella multocida [1] was 1.03 mg/kg. Moreover, the minimum concentration inducing gyrase-mediated DNA cleavage with Escherichia coli [2] came to 1.56 µg/mL. The MIC in [3] is over 1.56 µg/mL; with Trueperella pyogenes, over 3.13 µg/mL; in [4], 0.78 µg/mL (≈ 2.09 µM); against Phocaeicola vulgatus, over 3.13 µg/mL; against Staphylococcus aureus it was 1.56 µg/mL (≈ 4.18 µM); against Escherichia coli [5] it was over 1.56 µg/mL. Also, the MIC is over 3.13 µg/mL in assay [6]; 1.56 µg/mL (≈ 4.18 µM) in assay [7]; over 1.56 µg/mL against Salmonella enterica; 0.39 µg/mL (≈ 1.04 µM) in the assay with Pasteurella multocida [8]; 1.56 µg/mL (≈ 4.18 µM) in the assay with Clostridium perfringens.
As for `CCn1cc(C(=O)O)c(=O)c2cc(F)c(N3CCN4CCCC3C4)cc21` (stereo unspecified), the minimum concentration inducing gyrase-mediated DNA cleavage in the assay with Escherichia coli [2] was determined as 3.12 µg/mL. Further, the MIC in [3] is over 1.56 µg/mL; against Trueperella pyogenes, over 3.13 µg/mL; in assay [4], 0.05 µg/mL (≈ 0.139 µM); in the assay on Phocaeicola vulgatus, 3.13 µg/mL (≈ 8.71 µM); with Staphylococcus aureus, 0.39 µg/mL (≈ 1.09 µM); in the assay on Escherichia coli [5], 0.2 µg/mL (≈ 0.556 µM). Further, the MIC in [6] came out at 0.39 µg/mL (≈ 1.09 µM); in assay [7] it was 0.1 µg/mL (≈ 0.278 µM); in the assay on Salmonella enterica, 0.2 µg/mL (≈ 0.556 µM); in the assay with Pasteurella multocida [8] it was 0.02 µg/mL (≈ 0.0556 µM); in the assay on Clostridium perfringens it was 0.39 µg/mL (≈ 1.09 µM). The figures for the ED50 with Pasteurella multocida [9] and with Escherichia coli [10] were 0.71 mg/kg and 1.36 mg/kg, respectively.
On to `CN1[C@@H]2CC[C@H]1CN(c1cc3c(cc1F)c(=O)c(C(=O)O)cn3C1CC1)C2`, for which, in the assay on Escherichia coli [2], the minimum concentration inducing gyrase-mediated DNA cleavage was found to be 0.78 µg/mL. In addition, the MIC was determined as 1.56 µg/mL (≈ 4.2 µM) in [3]; 3.13 µg/mL (≈ 8.43 µM) against Trueperella pyogenes; 0.39 µg/mL (≈ 1.05 µM) in assay [4]; 1.56 µg/mL (≈ 4.2 µM) with Phocaeicola vulgatus; 0.1 µg/mL (≈ 0.269 µM) against Staphylococcus aureus; 0.1 µg/mL (≈ 0.269 µM) with Escherichia coli [5]. Further, the MIC in [6] was found to be 0.78 µg/mL (≈ 2.1 µM); in assay [7], 0.1 µg/mL (≈ 0.269 µM); with Salmonella enterica it was 0.2 µg/mL (≈ 0.538 µM); against Pasteurella multocida [8], 0.05 µg/mL (≈ 0.135 µM); against Clostridium perfringens, 0.1 µg/mL (≈ 0.269 µM). Besides, the minimal effective dose (in assay [11]; in the assay with Mannheimia haemolytica) was 0.3 mg/kg in each case. For the same compound, the ED50 with Pasteurella multocida [9] came out at 0.37 mg/kg; in the assay with Pasteurella multocida [12], 0.98 mg/kg; in the assay with Escherichia coli [10] it was 0.15 mg/kg; with Escherichia coli [13] it was 3.8 mg/kg.
As for `CN1C[C@H]2C[C@@H]1CN2c1cc2c(cc1F)c(=O)c(C(=O)O)cn2C1CC1`, in the assay on Pasteurella multocida [1], the ED50 was found to be 0.22 mg/kg. The minimum concentration inducing gyrase-mediated DNA cleavage in the assay on Escherichia coli [2] stood at 0.19 µg/mL. The MIC in [3] was found to be 1.56 µg/mL (≈ 4.37 µM); against Trueperella pyogenes it was 3.13 µg/mL (≈ 8.76 µM); in assay [4] it was 0.05 µg/mL (≈ 0.14 µM); against Phocaeicola vulgatus, 3.13 µg/mL (≈ 8.76 µM); with Staphylococcus aureus, 0.39 µg/mL (≈ 1.09 µM); against Escherichia coli [5], 0.05 µg/mL (≈ 0.14 µM). The MIC in assay [6] was 1.56 µg/mL (≈ 4.37 µM); in [7], 0.05 µg/mL (≈ 0.14 µM); with Salmonella enterica it was 0.1 µg/mL (≈ 0.28 µM); in the assay on Pasteurella multocida [8], 0.02 µg/mL (≈ 0.056 µM); against Clostridium perfringens, 0.2 µg/mL (≈ 0.56 µM).
In the case of `CN1C[C@@H]2C[C@H]1CN2c1cc2c(cc1F)c(=O)c(C(=O)O)cn2-c1ccc(F)cc1`, the minimum concentration inducing gyrase-mediated DNA cleavage in the assay on Escherichia coli [2] came out at 1.56 µg/mL. Further, the MIC in assay [3] was 1.56 µg/mL (≈ 3.79 µM); with Trueperella pyogenes, 3.13 µg/mL (≈ 7.61 µM); in assay [4] it was 0.1 µg/mL (≈ 0.243 µM); with Phocaeicola vulgatus, 1.56 µg/mL (≈ 3.79 µM); against Staphylococcus aureus, 0.2 µg/mL (≈ 0.486 µM); in the assay with Escherichia coli [5], 0.2 µg/mL (≈ 0.486 µM). For the same compound, the MIC turned out to be 0.78 µg/mL (≈ 1.9 µM) in assay [6]; 0.1 µg/mL (≈ 0.243 µM) in [7]; 0.2 µg/mL (≈ 0.486 µM) in the assay with Salmonella enterica; 0.02 µg/mL (≈ 0.0486 µM) with Pasteurella multocida [8]; 0.1 µg/mL (≈ 0.243 µM) in the assay with Clostridium perfringens. Further, the ED50 with Pasteurella multocida [9] was 0.29 mg/kg; in the assay with Escherichia coli [10], 0.94 mg/kg.
In the case of `O=C(O)c1cn(C2CC2)c2cc(N3CCN4CCCC3C4)c(F)cc2c1=O` (stereo unspecified), the minimum concentration inducing gyrase-mediated DNA cleavage in the assay with Escherichia coli [2] was 0.78 µg/mL. Further, the MIC was determined as 0.78 µg/mL (≈ 2.1 µM) in [3]; 3.13 µg/mL (≈ 8.43 µM) against Trueperella pyogenes; 0.02 µg/mL (≈ 0.0538 µM) in assay [4]; 0.78 µg/mL (≈ 2.1 µM) against Phocaeicola vulgatus; 0.1 µg/mL (≈ 0.269 µM) in the assay on Staphylococcus aureus; 0.05 µg/mL (≈ 0.135 µM) in the assay on Escherichia coli [5]. Besides, the MIC in [6] worked out at 0.2 µg/mL (≈ 0.538 µM); in assay [7] it was 0.02 µg/mL (≈ 0.0538 µM); with Salmonella enterica, 0.05 µg/mL (≈ 0.135 µM); in the assay on Pasteurella multocida [8], 0.002 µg/mL (≈ 0.00538 µM); against Clostridium perfringens, 0.2 µg/mL (≈ 0.538 µM). The ED50 in the assay on Pasteurella multocida [9] was 0.15 mg/kg; in the assay with Escherichia coli [10] it was 0.31 mg/kg.

These data come from ChEMBL document CHEMBL1126160, “Synthesis and structure-activity relationships of 7-diazabicycloalkylquinolones, including danofloxacin, a new quinolone antibacterial agent for veterinary medicine” (J Med Chem, 1992).
